# Publication PMC10450003 (Clinical Pharmacokinetics, 2023)
# Like-named read-outs stand apart in the source and are kept apart here.
# How the values were obtained:
# [1] = cited from earlier work
# [2] = Mass balance: recovery of radioactive dose in urine, feces and dialysate; type: in vivo, human; settings: subjects on hemodialysis; sum of all dialysis treatments (3 times per week, 4 h); total radioactivity (LSC); mean, n = 6
# [3] = test system: CYP1A2, CYP2C19, CYP2C8, CYP2C9, CYP2D6, or CYP3A; settings: human hepatic microsomes or in vitro hepatocytes; cited from earlier work
# [4] = Safety: adverse events in the phase 1 study; type: in vivo, human
# [5] = test system: other receptors, ion channels, or transporters; settings: other than kappa-opioid receptor; cited from earlier work
# [6] = type: in vivo, human; settings: for total radioactivity in whole blood lower than that in plasma: based on mean Cmax and AUCinf; for time to maximum concentration (post-dose): single IV bolus
# Method in brief: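 Six healthy and six HD adult males received one 1 mL IV bolus of [14C]-labelled test compound in 0.9% NaCl: 100 μCi, about 200 μg, 1.7–3.0 μg/kg. HD subjects were dosed via the dialysis port after the last weekly dialysis. Plasma aliquots were counted by LSC; whole blood was combusted in an oxidizer before LSC. Results were converted to ng-eq. Noncompartmental analysis used actual sample times and dose: Cmax, tmax, AUClast, AUCinf, t1/2, CL, Vz.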
# [7] = Metabolite profiling in pooled fecal homogenate; type: in vivo, human; settings: subjects on hemodialysis
smiles,measurement,setting,value
"CC(C)C[C@@H](NC(=O)[C@@H](Cc1ccccc1)NC(=O)[C@H](N)Cc1ccccc1)C(=O)N[C@H](CCCCN)C(=O)N1CCC(N)(C(=O)O)CC1 [Difelikefalin, 4-amino-1-[(2R)-6-amino-2-[[(2R)-2-[[(2R)-2-[[(2R)-2-amino-3-phenylpropanoyl]amino]-3-phenylpropanoyl]amino]-4-methylpentanoyl]amino]hexanoyl]piperidine-4-carboxylic acid]","abuse potential, physical dependence, respiratory depression",[1],"no abuse potential, no physical dependence, and no respiratory depression effects"
same,Percent of dose recovered in dialysate,[2],19.5%
same,metabolism by cytochrome P450 (CYP) enzymes,[3],not metabolized
same,TEAEs considered by the investigator unrelated to study treatment,[4]; all 12 participants,17 of 24
same,subjects reporting treatment-emergent AEs (TEAEs),"[4]; healthy subjects, of n = 6",three of the six
same,"activity at other receptors, ion channels, or transporters",[5],"no activity at other receptors, ion channels, or transporters"
same,total radioactivity in whole blood lower than that in plasma,[6]; healthy subjects,~45%
same,time to maximum concentration (post-dose),"[6]; healthy subjects, plasma total radioactivity",5 min
same,"mean AUC, subjects on HD versus healthy subjects","[6]; plasma total radioactivity, ratio of mean AUC, HD higher",approximately 11 fold
same,total radioactivity in whole blood lower than that in plasma,[6]; subjects on hemodialysis,approximately 38%
same,time to maximum concentration (post-dose),"[6]; subjects on hemodialysis, plasma total radioactivity",5 min
same,share of total radioactivity excreted in feces recovered as unchanged difelikefalin,[7],84.8%
